# Starred links: 1 amine or outer side, 2 acyl side, 3 side chain; linkers in the order of their positions; H or OH if unused. Positions of bridges follow the written chain, without caps; N, C: chain ends. Non-standard residues stand in square brackets, D forms with d. Residues, ends and D or L forms follow the SMILES beside them. *: point of attachment. X2 = O=C(/C=C/c1csc([C@H](Cc2ccc(O)cc2)N[*:1])n1)[*:2]; X1 = CC[C@H](C)[C@H](N[*:1])C(=O)C(=O)[*:2]; Benzoyl(4-OH) = O=C(c1ccc(O)cc1)*; Cya = N[C@@H](CS(=O)(=O)O)C(=O)O; Nva = CCC[C@H](N)C(=O)O; Abu = CC[C@H](N)C(=O)O; Dap = NC[C@H](N)C(=O)O
# Tests used:
# [1] = Inhibition of elastase (unknown origin) incubated for 20 mins using N-Suc-Ala-Ala-Ala-p-nitroanilide substrate by spectrophotometry; design: species or system Homo sapiens
# Method in brief: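 Tris buffer (2.422 g Tris HCl/100 mL, pH 8.0). Enzyme stock 75 mg/mL and N-Suc-Ala-Ala-Ala-p-nitroanilide stock 0.9 mg/mL, both in buffer. Enzyme with sample preincubated 20 min at 30 °C before substrate addition. Absorbance at 405 nm followed kinetically over 20 min. Serial dilutions from 1 mg/mL DMSO stock; IC50 from four-parameter logistic fit.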
# Plasmodium falciparum [2] = assay: Antiplasmodial activity against Plasmodium falciparum assessed as inhibition of parasite growth incubated for 48 hrs by colorimetry based p-LDH assay; assay type: functional, organism-based
# [3] = Inhibition of chymotrypsin (unknown origin) incubated for 30 mins using Suc-Gly-Gly-phenylalanine-p-nitroanilide substrate by spectrophotometry; design: species or system Homo sapiens
# Method in brief: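 In Tris buffer (0.6 g Tris HCl/100 mL, pH 7.5), enzyme and Suc-Gly-Gly-Phe-p-nitroanilide substrate each dissolved in buffer at 1 mg/mL. Enzyme and sample preincubated 5 min at 37 °C, then substrate added. Absorbance at 405 nm read kinetically over 30 min. Samples from 1 mg/mL DMSO stock serially diluted; IC50 fitted by four-parameter logistic model.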
# Plasmodium falciparum [4] = assay: Antiplasmodial activity against Plasmodium falciparum; assay type: functional, organism-based
IC50 [1] [nM],IC50 [3] [nM],Compound,IC50 (Plasmodium falciparum [2]) [µg/mL],IC50 (Plasmodium falciparum [4]) [µg/mL]
0.1,2.8,CC[C@H](C)[C@@H]1NC(=O)[C@H](CC(C)C)NC(=O)[C@@H](NC(=O)[C@H](C)NC(=O)CNC(=O)c2ccc(O)cc2)CNC(=O)[C@H](CS(=O)(=O)[O-])NC(=O)/C=C/c2csc(n2)[C@H](Cc2ccc(O)cc2)NC(=O)C1=O.[Na+] ({Benzoyl(4-OH)}-GA[Dap]L[X1][X2][Cya]; lactam 3-C),> 20,–
0.099,2.3,CC[C@@H]1NC(=O)[C@@H](NC(=O)[C@H](C)NC(=O)CNC(=O)c2ccc(O)cc2)CNC(=O)[C@H](CS(=O)(=O)[O-])NC(=O)/C=C/c2csc(n2)[C@H](Cc2ccc(O)cc2)NC(=O)C(=O)[C@H]([C@@H](C)CC)NC1=O.[Na+] ({Benzoyl(4-OH)}-GA[Dap][Abu][X1][X2][Cya]; lactam 3-C),> 20,–
–,–,CO[C@H]1C[C@H](CC[C@H](C)[C@H](O)[C@H](C)[C@H]2OC(=O)/C=C/C(C)=C/C[C@H](O)C[C@@H]3C=CC[C@@H](C[C@H](OC)[C@@H](C)[C@@H](O)C[C@@H](O)[C@H](C)[C@@H]([C@@H](C)[C@@H](O)[C@@H](C)CC[C@H]4C[C@H](OC)C[C@H](C)O4)OC(=O)/C=C/C(C)=C/C[C@H](O)C[C@@H]4C=CC[C@@H](C[C@H](OC)[C@@H](C)[C@@H](O)C[C@@H](O)[C@@H]2C)O4)O3)O[C@@H](C)C1 [Swinholide A],–,4.75

Compound,IC50 [1] [nM],IC50 [3] [nM],IC50 (Plasmodium falciparum [2]) [µg/mL],IC50 (Plasmodium falciparum [4]) [µg/mL]
CCC[C@@H]1NC(=O)[C@@H](NC(=O)[C@H](C)NC(=O)CNC(=O)c2ccc(O)cc2)CNC(=O)[C@H](CS(=O)(=O)[O-])NC(=O)/C=C/c2csc(n2)[C@H](Cc2ccc(O)cc2)NC(=O)C(=O)[C@H]([C@@H](C)CC)NC1=O.[Na+] ({Benzoyl(4-OH)}-GA[Dap][Nva][X1][X2][Cya]; lactam 3-C),0.034,0.62,> 20,–
